Assay results from ChEMBL document CHEMBL1138881, “Application of phosphoramidate ProTide technology significantly improves antiviral potency of carbocyclic adenosine derivatives” (J Med Chem, 2006).

Experiments:
Hepatitis B virus = experiment: Antiviral activity against HBV in HepG2 2.2.15 cells; assay type: functional, organism-based
Outline: (§1)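 HepG2 2.2.15 cells, which produce HBV constitutively, were seeded at 5 × 10³ per well. Drug-containing medium was replaced every other day for 9 days. Virions in the supernatant were captured on anti-HBsAg plates, and their DNA was quantified by PCR against an HBV standard curve and normalized to untreated cells. For cell growth, monolayers were ethanol-fixed and stained with bisbenzimide H33342, and fluorescence was compared with untreated cells. SI = CC₅₀/EC₅₀.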

MT4 = experiment: Cytotoxicity against MT4 cells; assay type: functional; conditions: Homo sapiens
Outline: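 Exponentially growing MT-4 cells were resuspended at 5 × 10⁵ cells/mL in RPMI 1640 with 20% FBS and 20% IL-2. They were infected with HIV-1 IIIB (100 × TCID₅₀ per well) for 1 h at 37 °C, with mock-infected cells run in parallel. The suspension was diluted 6-fold onto serially diluted compound and incubated for 5 days at 37 °C in 5% CO₂. MTS staining was read at 492 nm.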

[1] = system: Human immunodeficiency virus 1; experiment: Antiviral activity against HIV1 3B in MT4 cells; assay type: functional, organism-based; conditions: Human immunodeficiency virus 1, 3B
Outline: (§2)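 MT-4 cells at 4.5 × 10⁵ cells/mL were infected with 100 CCID₅₀/mL of HIV-1 or HIV-2. Viable cells were then counted after trypan blue staining, and EC₅₀ was derived from these viable-cell counts.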

HepG2 = experiment: Cytotoxicity against HepG2 2.2.15 cells; assay type: functional; conditions: Homo sapiens; outline: as §1
CEM cells (Homo sapiens) = experiment: Cytotoxicity against CEM cells
[2] = system: Human immunodeficiency virus 2; experiment: Antiviral activity against HIV2 ROD in MT4 cells; assay type: functional, organism-based; conditions: Human immunodeficiency virus 2, ROD; outline: as §2
[3] = system: Human immunodeficiency virus 1; experiment: Antiviral activity against HIV1 3B in CEM cells; assay type: functional, organism-based; conditions: Human immunodeficiency virus 1, 3B, CCRF-CEM
Outline: (§3)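 CEM cells at 4.5 × 10⁵ cells/mL were infected with 100 CCID₅₀/mL of HIV-1 or HIV-2. Giant-cell formation was scored microscopically. EC₅₀ was the concentration preventing syncytium formation by 50%.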

[4] = system: Human immunodeficiency virus 2; experiment: Antiviral activity against HIV2 ROD in CEM cells; assay type: functional, organism-based; conditions: Human immunodeficiency virus 2, ROD, CCRF-CEM; outline: as §3
Cynomolgus monkey [5] = experiment: Metabolic stability in cynomolgus monkey liver S9 fraction; assay type: ADME, Macaca fascicularis
Outline: (§4)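 Pooled cynomolgus S9 (liver or intestinal segments), test compound 10 µM final, 37 °C, DMSO <1% final; reaction started with NADPH 2.5 mM final. Aliquots taken at 0 (preincubation), 10, 20, 30 and 60 min, quenched with cold acetonitrile, centrifuged; supernatant parent measured by LC/MS/MS. Stability given as % remaining from pre- vs postincubation peak areas.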

Cynomolgus monkey [6] = experiment: Metabolic stability in cynomolgus monkey intestine S9 fraction; assay type: ADME, Macaca fascicularis; outline: as §4

SMILES | EC50 (Hepatitis B virus) [µM] | CC50 (MT4) [µM] | EC50 [1] [µM] | CC50 (HepG2) [µM] | CC50 (CEM cells (Homo sapiens)) [µM] | EC50 [2] [µM] | EC50 [3] [µM] | EC50 [4] [µM] | Stability (Cynomolgus monkey [5]) [%] | Stability (Cynomolgus monkey [6]) [%]
Nc1ncnc2c1ncn2[C@@H]1C=C[C@H](CO)C1 | 0.98 | > 100 | 80 | > 200 | – | – | – | – | – | –
COC(=O)[C@H](C)NP(=O)(OC[C@H]1CC[C@@H](n2cnc3c(N)ncnc32)C1)Oc1ccccc1 (stereo partly specified) | 0.6 | > 12.5 | 1.8 | > 2 | – | – | – | – | – | –
COC(=O)[C@H](NP(=O)(OC[C@H]1C=C[C@@H](n2cnc3c(N)ncnc32)C1)Oc1ccccc1)C(C)C (stereo partly specified) | 0.6 | > 16 | 2.3 | > 200 | 230 | 14.2 | 7.5 | 10 | – | –
COC(=O)[C@@H](CC(C)C)NP(=O)(OC[C@H]1C=C[C@@H](n2cnc3c(N)ncnc32)C1)Oc1ccccc1 (stereo partly specified) | 0.13 | < 16 | < 1 | > 2 | 88.5 | 0.93 | 1.6 | 3.5 | – | –
CCOC(=O)c1ccccc1OP(=O)(N[C@@H](C)C(=O)OC)OC[C@H]1C=C[C@@H](n2cnc3c(N)ncnc32)C1 (stereo partly specified) | 0.004 | < 4 | < 0.26 | 12 | 4.17 | – | 0.053 | 0.057 | 25 | 80
COC(=O)[C@H](Cc1ccccc1)NP(=O)(OC[C@H]1C=C[C@@H](n2cnc3c(N)ncnc32)C1)Oc1ccccc1 (stereo partly specified) | 0.0045 | 16 | 0.1 | 9 | – | – | – | – | – | –
COC(=O)[C@@H](C)NP(=O)(OC[C@H]1C=C[C@@H](n2cnc3c(N)ncnc32)C1)Oc1ccccc1 (stereo partly specified) | 0.0265 | > 100 | 2.05 | > 200 | – | – | – | – | 41 | 94
COC(=O)C[C@@H](NP(=O)(OC[C@H]1C=C[C@@H](n2cnc3c(N)ncnc32)C1)Oc1ccccc1)C(=O)OC (stereo partly specified) | 0.02 | > 10 | 2.1 | > 2 | ≥ 250 | 3.71 | 5 | 15 | – | –
COC(=O)[C@H]1CCCN1P(=O)(OC[C@H]1C=C[C@@H](n2cnc3c(N)ncnc32)C1)Oc1ccccc1 (stereo partly specified) | > 2 | 227 | 117 | > 2 | ≥ 250 | 105 | 110 | 105 | – | –
Nc1ncnc2c1ncn2[C@H]1C=C[C@@H](CO)C1 | 52 | > 500 | 15 | > 200 | – | – | – | – | – | –
COC(=O)[C@H](CCSC)NP(=O)(OC[C@H]1C=C[C@@H](n2cnc3c(N)ncnc32)C1)Oc1ccccc1 (stereo partly specified) | 0.03 | > 5 | 0.16 | 16 | 85.8 | 0.21 | 0.53 | 1 | 0 | 66
COC(=O)[C@H](C)NP(=O)(OC[C@H]1C=C[C@@H](n2cnc3c(N)ncnc32)C1)Oc1ccc(Cl)cc1 (stereo partly specified) | 0.003 | 2 | 0.009 | > 2 | 3.11 | 0.018 | 0.015 | 0.047 | – | –
COC(=O)[C@@H](Cc1ccccc1)NP(=O)(OC[C@H]1C=C[C@@H](n2cnc3c(N)ncnc32)C1)Oc1ccccc1 (stereo partly specified) | 0.7 | > 40 | 2.8 | 200 | 108 | 5.93 | 9 | 8.67 | – | –
COC(=O)[C@H](Cc1ccc(O)cc1)NP(=O)(OC[C@H]1C=C[C@@H](n2cnc3c(N)ncnc32)C1)Oc1ccccc1 (stereo partly specified) | 0.05 | 26.9 | 0.58 | > 2 | 110 | 0.72 | 5.33 | 18.1 | 0 | 0
COC(=O)[C@H](C)NP(=O)(OC[C@H]1C=C[C@@H](n2cnc3c(N)ncnc32)C1)Oc1ccc(Cl)c(Cl)c1 (stereo partly specified) | 0.005 | > 4 | 0.077 | > 2 | 13 | 0.076 | 0.09 | 0.11 | – | –
CCOC(=O)[C@H](C)NP(=O)(OC[C@H]1C=C[C@@H](n2cnc3c(N)ncnc32)C1)Oc1ccccc1 (stereo partly specified) | 0.02 | > 25 | 0.017 | 22 | – | – | – | – | 15 | 39
COC(=O)[C@H](C)NP(=O)(OC[C@H]1C=C[C@@H](N2C=NC3C(N)=NC=NC32)C1)Oc1ccc(C(F)(F)F)cc1 (stereo partly specified) | < 0.0032 | 5.87 | 0.035 | 0.72 | 6.4 | 0.046 | 0.06 | 0.06 | – | –
CC[C@H](C)[C@H](NP(=O)(OC[C@H]1C=C[C@@H](n2cnc3c(N)ncnc32)C1)Oc1ccccc1)C(=O)OC (stereo partly specified) | 0.06 | > 5 | 0.96 | 76 | 118 | 1.13 | 2.1 | 3.5 | 0 | 69
Nc1ncnc2c1ncn2[C@@H]1CC[C@H](CO)C1 | 61 | > 10 | > 10 | > 200 | – | – | – | – | – | –
COC(=O)[C@@H]1CCCN1P(=O)(OC[C@H]1C=C[C@@H](n2cnc3c(N)ncnc32)C1)Oc1ccccc1 (stereo partly specified) | 0.51 | > 10 | 5.28 | > 2 | 92.1 | 21 | 3.5 | 7.5 | – | –
COC(=O)[C@H](C)NP(=O)(OC[C@H]1C=C[C@@H](n2cnc3c(N)ncnc32)C1)Oc1ccc([N+](=O)[O-])cc1 (stereo partly specified) | 0.007 | 10 | 0.12 | > 2 | 17.4 | 0.17 | 0.1 | 0.1 | – | –
COC(=O)[C@H](CCCCN)NP(=O)(OC[C@H]1C=C[C@@H](n2cnc3c(N)ncnc32)C1)Oc1ccccc1.O=C(O)C(F)(F)F (stereo partly specified) | 2 | > 25 | 15.2 | > 100 | > 250 | 27.2 | 25 | 150 | 95 | 17
COC(=O)[C@@H](Cc1c[nH]c2ccccc12)NP(=O)(OC[C@H]1C=C[C@@H](n2cnc3c(N)ncnc32)C1)Oc1ccccc1 (stereo partly specified) | 0.2 | > 40 | 13.3 | > 2 | 93.4 | 21.9 | 20 | 25 | – | –
COC(=O)[C@H](C)NP(=O)(OC[C@@H]1C=C[C@H](n2cnc3c(N)ncnc32)C1)Oc1ccccc1 (stereo partly specified) | 4 | 3.7 | 0.3 | 5.4 | – | – | – | – | – | –
COC(=O)[C@@H](CCSC)NP(=O)(OC[C@H]1C=C[C@@H](n2cnc3c(N)ncnc32)C1)Oc1ccccc1 (stereo partly specified) | 0.22 | > 25 | 2.5 | > 2 | 211 | 3.48 | 7.67 | 7.87 | – | –
COC(=O)C[C@H](NP(=O)(OC[C@H]1C=C[C@@H](n2cnc3c(N)ncnc32)C1)Oc1ccccc1)C(=O)OC (stereo partly specified) | 0.05 | > 16 | 0.32 | > 2 | > 50 | 0.26 | 1.1 | 3.5 | 4 | 8
COC(=O)[C@H](C)NP(=O)(OC[C@H]1C=C[C@@H](n2cnc3c(N)ncnc32)C1)Oc1cccc(C(F)(F)F)c1 (stereo partly specified) | – | – | – | – | – | – | – | – | 45 | 92
Nc1ncnc2c1ncn2[C@H]1CC[C@@H](CO)C1 | 33 | > 125 | 50 | > 200 | – | – | – | – | – | –
COC(=O)[C@H](Cc1ccc(OC(C)(C)C)cc1)NP(=O)(OC[C@H]1C=C[C@@H](n2cnc3c(N)ncnc32)C1)Oc1ccccc1 (stereo partly specified) | 0.026 | 19.8 | 0.11 | > 2 | 79.7 | 0.13 | 3 | 5.5 | – | –
C[C@H](NP(=O)(OC[C@H]1C=C[C@@H](n2cnc3c(N)ncnc32)C1)Oc1ccccc1)C(=O)OCc1ccccc1 (stereo partly specified) | 0.0075 | 255 | 0.009 | 5 | – | – | – | – | 0 | 0
